From ChEMBL document CHEMBL3393017, “Flavokawains B and C, melanogenesis inhibitors, isolated from the root of Piper methysticum and synthesis of analogs” (Bioorg Med Chem Lett, 2015)

How the values were obtained:
Tyrosinase = biological target: T1, Tyrosinase (Agaricus bisporus, UniProt O42713); test: Inhibition of mushroom tyrosinase using L-tyrosine as substrate after 20 mins by microplate reader
T1 sequence (O42713 whole entry): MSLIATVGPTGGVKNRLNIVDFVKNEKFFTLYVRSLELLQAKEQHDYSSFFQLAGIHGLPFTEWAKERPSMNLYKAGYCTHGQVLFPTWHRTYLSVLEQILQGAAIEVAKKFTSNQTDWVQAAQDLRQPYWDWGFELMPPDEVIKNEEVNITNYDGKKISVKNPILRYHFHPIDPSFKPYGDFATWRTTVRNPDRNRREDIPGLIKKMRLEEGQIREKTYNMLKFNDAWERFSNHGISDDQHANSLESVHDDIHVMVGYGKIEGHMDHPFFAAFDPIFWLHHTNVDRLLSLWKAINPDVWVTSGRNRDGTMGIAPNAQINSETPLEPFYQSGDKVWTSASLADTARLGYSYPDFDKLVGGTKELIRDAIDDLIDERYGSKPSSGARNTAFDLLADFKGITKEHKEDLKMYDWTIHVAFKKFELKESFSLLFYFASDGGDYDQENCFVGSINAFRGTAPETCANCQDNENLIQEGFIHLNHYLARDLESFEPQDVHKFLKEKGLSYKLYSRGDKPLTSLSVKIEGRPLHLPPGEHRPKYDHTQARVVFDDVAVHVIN

[1] = (§1) Antimelanogenic activity in mouse B16F10 cells assessed as inhibition of melanin production after 4 days; format: functional, cell-based; conditions: B16-F10, 96 h
Procedure, shortened: (§2)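 MSH-activated B16 melanoma cells were treated in triplicate, with the medium changed daily. After 4 d the cells were lysed in 1 N NaOH, and relative melanin in the lysate was read at 400 nm. Compounds were screened at 10 ppm, and those giving >50% inhibition were retested at other concentrations to derive IC50. Viability was checked by crystal violet staining read at 590 nm.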

B16-F10 = test: as §1; format: functional, cell-based; procedure, shortened: as §2

| SMILES | IC50 (Tyrosinase) | IC50 [1] [µM] | inhibition (B16-F10) |
| --- | --- | --- | --- |
| COc1cc(O)c(C(=O)/C=C/c2ccccc2OC)c(OC)c1 | Not Active | 3.8 | – |
| COc1cc(O)c(C(=O)/C=C/c2c(C)cccc2C)c(OC)c1 | Not Active | 9.9 | – |
| COc1cc(O)c(C(=O)/C=C/c2ccccc2O)c(OC)c1 | Not Active | 2.3 | – |
| COc1cc(O)c(C(=O)/C=C/c2ccc(O)cc2O)c(OC)c1 | Not Active | 3.4 | – |
| CCc1ccccc1/C=C/C(=O)c1c(O)cc(OC)cc1OC | Not Active | 2.5 | – |
| COc1ccc(/C=C/C(=O)c2c(O)cc(OC)cc2OC)c(OC)c1 | Not Active | – | – |
| COc1ccc(/C=C/C(=O)c2c(O)cc(OC)cc2OC)cc1 [FLAVOKAWAIN A] | Not Active | – | – |
| COc1cc(O)c(C(=O)/C=C/c2ccc(O)c(O)c2)c(OC)c1 | Not Active | 31.6 | – |
| COc1cc(O)c(C(=O)/C=C/c2cccc(O)c2)c(OC)c1 | Not Active | 9.9 | – |
| COc1cc(O)c(C(=O)/C=C/c2ccccc2C(C)C)c(OC)c1 | Not Active | 2.7 | – |
| COc1cc(O)c(C(=O)/C=C/c2ccccc2)c(OC)c1 [FLAVOKAWAIN B] | Not Active | 7.7 | Dose-dependent effect |
| COc1cccc(/C=C/C(=O)c2c(O)cc(OC)cc2OC)c1 | Not Active | 3.1 | – |
| O=c1cc(CO)occ1O [KOJIC ACID] | – | > 500 | – |
| COc1cc(O)c(C(=O)/C=C/c2ccc(O)cc2)c(OC)c1 [FLAVOKAWAIN C] | Not Active | 6.9 | Dose-dependent effect |
| COc1cc(O)c(C(=O)/C=C/c2ccccc2C)c(OC)c1 | Not Active | 3 | – |
